Shown are actives, neighbours in structure and some others; about 2.4% of the full set was active somewhere.
DAGLB inh: blocks human DAGLB lipase activity | AID 504411 | 0.059% of 340,000 active | inhibition, % at 5.17 µM | HEK293T DAGLB membrane lysate, EnzChek fluorogenic substrate | Q8NCG7; in the data active means inhibition above about 34%;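 further: 0% = enzyme with vehicle and 100% = wells lacking enzyme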
Target sequence (Q8NCG7 whole entry, looked up): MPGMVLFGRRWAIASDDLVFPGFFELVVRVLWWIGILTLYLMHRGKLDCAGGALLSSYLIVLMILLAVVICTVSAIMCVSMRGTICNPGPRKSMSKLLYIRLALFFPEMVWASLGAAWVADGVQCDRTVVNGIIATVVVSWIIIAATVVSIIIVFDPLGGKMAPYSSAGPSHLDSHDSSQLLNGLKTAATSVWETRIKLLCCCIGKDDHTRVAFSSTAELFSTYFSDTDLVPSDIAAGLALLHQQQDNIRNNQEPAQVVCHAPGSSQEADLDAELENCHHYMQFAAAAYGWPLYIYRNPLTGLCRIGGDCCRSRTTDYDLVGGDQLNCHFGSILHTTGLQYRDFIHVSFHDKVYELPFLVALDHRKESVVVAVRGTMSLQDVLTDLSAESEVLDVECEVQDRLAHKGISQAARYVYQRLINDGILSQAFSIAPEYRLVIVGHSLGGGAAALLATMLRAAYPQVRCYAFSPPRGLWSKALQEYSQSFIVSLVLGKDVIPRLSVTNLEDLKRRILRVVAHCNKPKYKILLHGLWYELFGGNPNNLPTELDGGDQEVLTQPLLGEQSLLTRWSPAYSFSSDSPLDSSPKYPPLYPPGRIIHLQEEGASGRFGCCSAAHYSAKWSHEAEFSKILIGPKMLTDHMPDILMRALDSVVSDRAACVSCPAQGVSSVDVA
NRP1-CendR mod: modulators of CendR peptide binding to human neuropilin-1 | O14786 | FAM-RPARPAR peptide binding to NRP-1, fluorescence polarization | inhibition, % at 25 µM | 0.85% of 360,000 active;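 active means inhibition or corrected inhibition above about 18%, plus a signal ratio from 0.5 to 1.5, limit read from the data, passing the limit was not always enough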
SENP1 inh: SENP1 (human) catalytic domain inhibition; Q9P0U3; recombinant SENP1 catalytic domain, CyPet-SUMO1-YPet FRET cleavage; inhibition, % at 10 µM; 0.21% of 360,000 active;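 active means inhibition at least 30% at 10 µM, raw YFP signal under a set limit, fluorescence ratio 0.5 to 1.5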;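 further: 0% = enzyme with DMSO and 100% = no enzyme wells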
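Assay system: hSENP1 catalytic domain, recombinant. Amount: SENP1 enzyme, 20 pM final. Schedule: 50 min reaction, RT, dark. Technique: FRET, CFP and YFP emission. Control set: no-enzyme wells low, DMSO-plus-enzyme wells high control.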
MT1-MMP act inh: inhibitors of human MT1-MMP activation | P50281 | HT1080 RFP-PRO-GFP cells, GFP/RFP ratio fluorescence, overnight; percent of plate control window, DMSO zero | GFP/RFP ratio change, % at 20 µM | 0.061% of 360,000 active;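 active means GFP/RFP ratio change of at least 30% with cell ATP level not reduced by more than half and red fluorescence within 50% of control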
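Assay system: HT1080 RFP-PRO-GFP cells | Dosing: 20 µM single dose, 1% DMSO | Incubation: Cells overnight before dosing, compound overnight, 37 °C, 5% CO2 | Evaluation: GFP/RFP fluorescence ratio | Control set: DMSO-only wells and HT1080 RFP-L50D-GFP cell wells as references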
Myeloid diff 2: myeloid differentiation induction. ER-HoxA9 myeloid progenitors, lysozyme-GFP differentiation, flow cytometry. calls only at 10 µM. 1% of 360,000 active. AID 624256;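 active means normalized GFP-positive differentiation at or above the plate's own cutoff, the solvent-only control mean plus 3 SD; inconclusive means no clear call, values can overlap the other calls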;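 further: cells exposed to compound for four days before flow analysis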
beta cell repl: inducers of beta-cell replication in MIN6 cells | MIN6 cells proliferation, ATPlite luminescence, 48 h; cells starved in 0.2% serum; 100% = growth in 10% serum | proliferation, % at 10 µM | 0.29% of 330,000 active;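 active means compounds whose signal lies at least 3.5 SD above the mean of all wells on their plate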;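 further: 0% = DMSO-treated cells in low-serum medium and 100% = 10% serum control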
SENP1 inh conf: confirmation of human SENP1 SUMO protease inhibitors; shares compounds with SENP1 inh; recombinant SENP1, CyPet-SUMO1-YPet FRET cleavage; inhibition, % at 10 µM; 34% of 520 active; in the data active means inhibition mostly above about 35%, no sharp cut-off; inactive means mostly below about 32%;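 further: 0% = enzyme with DMSO and 100% = no enzyme control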
SENP1 kin conf: SENP1 (human) inhibition, kinetic confirmation | 26% of 520 active | AID 651690 | inhibition, % at 10 µM | shares compounds with SENP1 inh | recombinant SENP1, CyPet-SUMO1-YPet FRET kinetic cleavage; in the data active means inhibition mostly above about 32%, no sharp cut-off; inactive means mostly below about 29%;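 further: 0% = DMSO with enzyme and 100% = no enzyme substrate only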
* hit, by the source's call; i = inactive; ? = inconclusive; . = no result shown; + = active, no number.

SMILES	DAGLB inh	NRP1-CendR mod	SENP1 inh	MT1-MMP act inh	Myeloid diff 2	beta cell repl	SENP1 inh conf	SENP1 kin conf
Cc1cc(NC(=O)NC(=O)c2ccccc2F)no1	0.2	-4.0	0.7	1.0	i	0.7	.	.
COC(=O)/C=c1/s/c(=C(\C#N)C(=O)NCc2ccco2)n(-c2ccc(C)cc2)c1=O	1.8	-133.0	37.1*	-32.7	?	-0.4	12.3	10.1
O=C(N=C1SC2CS(=O)(=O)CC2N1c1cc(Cl)ccc1Cl)C1CCCO1 (stereo unspecified)	0.0	4.1	-0.9	-2.7	i	-0.2	.	.
CCCCN(C(=O)C1CCCO1)c1c(N)n(CC(C)C)c(=O)[nH]c1=O (stereo unspecified)	0.3	-2.4	-7.0	-2.9	i	-0.9	.	.
COc1ccccc1CNc1nc(NCC2CC2)nc2ccsc12	.	4.2	1.6	-2.9	i	.	.	.
COCCNC(=O)C(=O)Nc1ccc(Br)cc1	0.0	-14.1	0.8	1.3	i	-2.2	.	.
CCN(CC)CCNc1ccc(CO)c2oc3ccccc3c(=O)c12	-1.6	-4.0	46.8*	11.6	+	.	48.0*	39.5*
c1ccc(NC2=Nc3cccc4cccc2c34)cc1	0.2	-41.3	74.1*	-11.1	i	-4.7	43.2*	25.1
COc1ncc(-c2ccc(N3C(c4ccc([N+](=O)[O-])cc4)=Cc4ccccc4C3CC(C)=O)cc2)cn1 (stereo unspecified)	.	-23.5	48.1*	0.8	i	.	18.2	11.1
O=C(CNC(=O)c1ccc(-c2ccccc2)cc1)OCc1c(Cl)cccc1Cl	-2.2	4.5	2.0	4.2	i	0.0	.	.
O=C(c1ccc(CSc2nc3ccncc3[nH]2)cc1)N1CCCCCC1	-2.2	3.1	1.0	-4.3	i	-6.0	.	.
Cc1[nH]c(=S)c(C#N)c(-c2ccccc2)c1C(=O)Nc1ccccc1	0.5	0.7	55.1*	-37.2	i	-2.3	-1.9	-9.1
O=C1C(Cl)=C(N2CCCC2)C(=O)N1c1ccc(F)cc1	-5.7	3.1	34.9*	1.2	i	-1.6	11.2	9.5
O=C(Nc1ccc2nsnc2c1)N1CCCCC1	-3.3	8.0	30.7*	1.6	i	1.1	-7.8	-6.0
CCc1ccc(OCC(=O)NC(NC(=S)Nc2ccc(Cl)cc2)C(Cl)(Cl)Cl)cc1 (stereo unspecified)	-2.7	-0.3	1.4	-14.7	i	-4.7	.	.
CCn1c(C)nc2cc(C(=O)N/N=C/c3ccc(N4CCOCC4)cc3)ccc21	0.2	-26.1	35.1*	3.4	i	-1.2	28.0	26.3
CCOC(=O)c1sc2cc([N+](=O)[O-])cc(SCC(=O)OC)c2c1N	15.2	-47.8	65.5*	-13.4	i	-1.8	24.8	2.2
CC(=O)N1CCN(c2ccc(NC(=S)NC(=O)c3ccc(C)c([N+](=O)[O-])c3)cc2)CC1	-0.1	2.1	0.7	0.6	i	-2.0	.	.
CC(=O)Oc1ccc(Cl)cc1/C=C/c1ccc2ccccc2n1	-6.7	-13.9	33.8*	-10.6	i	-5.4	37.9*	15.9
O=C(Nc1cccc(S(=O)(=O)C(F)(F)F)c1)[C@H]1C[C@H](O)[C@@H](CO)O1	.	-1.0	0.1	-1.2	i	.	.	.
CCCOc1ccc(C(=O)Nc2cc(-c3nn4c(C)nnc4s3)ccc2C)cc1	5.1	-4.9	1.2	0.8	i	-2.0	.	.
O=C(N/N=C(\CC(=O)c1cccs1)C(F)(F)F)c1ccncc1	.	-25.0	40.2*	-5.8	i	1.2	50.3*	38.0*
CN(C)c1cccc2c(S(=O)(=O)N3CCOCC3)cccc12	-1.7	7.9	41.4*	6.4	i	-1.6	9.7	11.3
O=C(Nc1cc(F)cc(F)c1)c1ccc(NCCc2ccccc2)c([N+](=O)[O-])c1	-3.4	-240.7	38.0*	-75.5	i	-3.4	36.1*	36.0*
CC(=O)Nc1ccc(NC(=O)C/C(C)=N/NC(=O)c2cccc3ccccc23)cc1	1.4	4.6	0.8	4.1	i	1.0	.	.
SMILES	DAGLB inh	NRP1-CendR mod	SENP1 inh	MT1-MMP act inh	Myeloid diff 2	beta cell repl	SENP1 inh conf	SENP1 kin conf
N#CCSc1ccccc1NC(=O)CN1C(=O)C(=O)N(Cc2ccccc2)C1=O	-1.7	-4.4	37.6*	-12.0	i	-3.2	13.6	11.2
N#Cc1ccc(-c2nc3ccc(Br)cn3c2Cc2ccccc2C(F)(F)F)cc1	.	-28.6	45.4*	0.3	i	.	44.5*	35.7*
COc1ccc(C(=O)Nc2ncccc2C)cc1S(=O)(=O)N1CCOCC1	-4.0	6.2	-0.4	-2.7	i	-1.1	.	.
COc1ccc(CN2CCC[C@]3(N[C@H](c4ccc(OC)cc4)[C@@H]4C(=O)N(Cc5ccccc5)C(=O)[C@@H]43)C2=O)cc1	-3.0	-16.2	1.8	3.5	i	.	.	.
CN1Cc2cccc3c2C(Cc2ccccc2S3)C1 (stereo unspecified)	-2.9	-7.4	0.2	2.2	i	1.7	.	.
O=C(c1ccccc1)N1CCN(C(=O)C2CC2)CC1	1.1	12.9	0.1	0.8	.	-3.9	.	.
CCCN(CC(=O)Nc1ccccc1C)C(=O)CCN1C(=O)c2cccc([N+](=O)[O-])c2C1=O	-0.1	3.1	38.0*	-3.1	i	1.6	19.0	19.9
CCOC(=O)c1c(=O)n(O)c2ccc(C)cc2[n+]1[O-]	-0.3	6.7	46.9*	-3.0	i	-1.9	9.6	9.5
Cc1cccc(OCC(=O)Nc2ccc3c4c(cccc24)CC3)c1C	-10.0	-7.3	-2.4	-0.5	i	-0.6	.	.
Cc1cc(C)cc(OC(C)C(=O)Nc2ccc3c(c2)n(C)c(=O)n3C)c1 (stereo unspecified)	-2.0	-6.0	-16.8	2.5	i	-4.4	.	.
CC(=O)N1CCN(C(=O)COC(=O)/C=C/c2ccc(C(F)(F)F)cc2)CC1	1.2	-6.0	1.2	4.1	i	-3.1	.	.
O=C(Nc1ccccc1F)C1CCCN(S(=O)(=O)c2ccccc2)C1 (stereo unspecified)	-0.9	5.5	0.1	-0.5	i	-1.6	.	.
O=C(N/N=C/c1ccc(N2CCOCC2)cc1)c1ccc(O)cc1	0.1	-32.2	34.5*	-4.2	i	-1.9	25.1	17.3
Nc1nc(N=Nc2ccc(O)cc2)cc(=O)[nH]1	2.2	2.7	71.5*	-8.7	i	.	64.9*	43.7*
CCN(c1ccccc1)S(=O)(=O)c1ccc(Cl)c(C(=O)N(CC2CCCO2)C2CCS(=O)(=O)C2)c1 (stereo unspecified)	1.4	11.9	1.4	-0.9	i	-2.4	.	.
Cc1c(C=NNC(=O)c2ccc(Br)cc2)c2ccccn2c1C(=O)c1ccncc1	-1.6	-1.6	50.0*	-0.4	i	0.7	29.6	18.2
CNC(=S)NC(CC(=O)OC)c1ccc2c(c1)OCO2 (stereo unspecified)	-0.9	-11.1	-0.3	4.1	i	-1.7	.	.
